Records with an inconclusive call do not appear. Activity calls are given as the source filed them.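 The calls were made as follows: active = sigmoid dose curve converging in at least two of three replicates, including loose fits with few points beside the midpoint; inactive = curve converging in fewer than two replicates.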
Tested on: HEK293 thallium flux, FluoZin-2 fluorescence, ouabain+bumetanide
Test: native HEK Tl+ uptake potency with bumetanide block – HEK cells, counterscreen 2, counter-screen for KCC2 modulator project, dose response (AID 1735)
Method in brief: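 Material: HEK cells | Buffer or medium: HBSS-HEPES plus ouabain and bumetanide | Also added: Thallium stimulus buffer at pH 7.3 | Doses: 11-point threefold dilution series, top dose 30 µM | Schedule: Overnight plating, 10–20 s after thallium read | Detection: Kinetic fluorescence of FluoZin-2 dye, loaded as 0.5 µM AM ester | Repeats: Triplicate, replicates fitted separately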

Row | Structure (SMILES) | EC50
1 | O=C(NC(=S)Nc1nc(-c2cccc([N+](=O)[O-])c2)cs1)c1cc(Cl)ccc1Cl | 0.689 µM
2 | CCOc1ccc2nc(SC3CC(=O)N(c4cccc(OC)c4)C3=O)sc2c1 (stereo not drawn) | 3.2 µM
3 | COC(=O)c1sccc1NC(=S)OC | 1.58 µM
4 | CCOCCCNC(=O)c1ccc(-n2c(=S)[nH]c3ccccc3c2=O)cc1 | 24.2 µM (inactive)
5 | Cc1ccc(-c2n[nH]c(=S)n2/N=C/C=C\c2ccccc2[N+](=O)[O-])cc1 | 0.643 µM
6 | NC(=S)N=Nc1c(O)n(Cc2ccccc2)c2ccccc12 | 0.0883 µM (inactive)
7 | Cc1nn(-c2nc3ccccc3[nH]2)c(N)c1-c1ccccc1 | 2.46 µM
8 | O=C(NC(=S)Nc1ccc2c(c1)OCO2)c1ccc(Cl)cc1 | 0.0585 µM (inactive)
9 | O=[N+]([O-])c1ccc(-c2cn(-c3ccccc3F)c(=S)[nH]2)cc1 | 0.52 µM
10 | COC(=O)[C@@H](NC(=O)O[C@@H]1C(=O)c2ccc(OC)cc2O[C@H]1c1cccc(C(F)(F)F)c1)C(C)C | 0.612 µM
11 | S=C(NCCc1ccccc1)N/N=C/c1cccc(Cl)c1Cl | 14.3 µM (inactive)
12 | N=C1SCC(=O)N1c1ncc(Cc2cccc(Cl)c2)s1 | 3.03 µM
13 | Cc1onc(-c2ccccc2Cl)c1C(=O)NC(=S)Nc1ccc(C(C)C)cc1 | 0.246 µM
14 | NC(=S)N=Nc1c(O)n(Cc2ccc(F)cc2)c2ccccc12 | 2.2 µM
15 | COc1ccc(Cn2c(=S)[nH]c3ccccc32)cc1 | 0.397 µM
16 | CC(=O)c1cccc(NC(=S)NC(=O)c2ccc(C)cc2)c1 | 1.58 µM
17 | COc1ccc(N2C(=S)N=C(Nc3cccc(C)c3)C23CCCCC3)cc1 | 2.62 µM
18 | CCOc1[nH]n(-c2ccccc2)c(=O)c1C=Nc1ccc(F)cc1F | 2.2 µM
